Results published in ChEMBL document CHEMBL1151419, “Antimicrobial effect of halocidin-derived peptide in a mouse model of Listeria infection” (Antimicrob Agents Chemother, 2007).
Values after ≈ are worked out from the molar mass of the structure shown. Active and inactive are the calls of the source. No cut-off for these calls is given here. Bridge positions count the residues as written; N and C are the ends. Peptide text beside a SMILES is read from it. I, II: the chains in the order shown.

Tests used:
Enterococcus faecium [1] = assay: Antimicrobial activity against vancomycin-resistant Enterococcus faecium CCARM 5029 after 18 hrs by broth microdilution assay in presence of 150 mM NaCl; assay type: functional; conditions: CCARM 5029, 18 h
In short: (§1)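 Same broth microdilution, but the medium was Mueller-Hinton broth supplemented with 150 mM NaCl. Inoculum 2 x 10^5 CFU/ml final. Peptide twofold series in 0.01% acetic acid (stocks 640 to 10 µg/ml). After 18 h at 37°C, MIC read as the lowest concentration with no visible growth.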

Staphylococcus aureus [2] = assay: Antimicrobial activity against methicillin-resistant Staphylococcus aureus CCARM 3695 treated with supernatant containing 2 mg drug incubated for 10 mins with PBS containing 50 % normal human serum centrifuged for 3 hrs by radial diffusion assay; assay type: functional, organism-based
In short: (§2)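 2 mg peptide incubated 10 min at 37°C in 2 ml PBS, either serum-free or with 50% heat-treated normal human serum. Spun 3 h at 295,000 x g, 4°C. Then 5 µl of supernatant tested by radial diffusion against mid-log MRSA (4 x 10^6 CFU/ml underlay, 3 h at 37°C, overlay, overnight); clear zones measured.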

Staphylococcus aureus [3] = assay: Antimicrobial activity against methicillin-resistant Staphylococcus aureus CCARM 3695 treated with sample containing 200 ug/ml drug incubated with PBS containing 50% normal human serum for 10 mins measured after 3 hrs by radial diffusion assay; assay type: functional, organism-based
In short: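 Normal human serum from three donors, heat-treated 30 min at 56°C. Peptide at 25–200 µg/ml in PBS with 50% serum, held 10 min at 37°C; 5 µl placed in 3-mm wells. Underlay: 1% agarose, 9 mM phosphate, 1 mM citrate, 0.3 mg/ml TSB, pH 7.4, with 4 x 10^6 CFU/ml mid-log MRSA. After 3 h at 37°C, overlaid (1% agarose, 6% TSB), incubated overnight. Clear zones in units (1 mm = 10 units); triplicate means.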

Staphylococcus aureus [4] = assay: Antimicrobial activity against methicillin-resistant Staphylococcus aureus CCARM 3695 after 18 hrs by broth microdilution assay; assay type: functional; conditions: CCARM 3695, 18 h
In short: (§3)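 Broth microdilution (modified CLSI). Overnight stationary-phase Mueller-Hinton broth cultures diluted to 2 x 10^5 CFU/ml final. Peptide serially twofold diluted in 0.01% acetic acid (stock series 640 down to 10 µg/ml); 11 µl added to 100 µl of bacteria. After 18 h at 37°C, MIC taken as the lowest concentration preventing visible turbidity.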

Staphylococcus aureus [5] = assay: Antimicrobial activity against methicillin-resistant Staphylococcus aureus CCARM 3695 after 18 hrs by broth microdilution assay in presence of 150 mM NaCl; assay type: functional; conditions: CCARM 3695, 18 h; in short: as §1
Listeria monocytogenes [6] = assay: Antimicrobial activity against Listeria monocytogenes ATCC 19111 after 18 hrs by broth microdilution assay; assay type: functional; conditions: ATCC 19111, 18 h
In short: (§4)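 Bacteria were grown overnight to stationary phase in Mueller-Hinton broth at 37°C and diluted to 2 x 10^5 CFU/ml. Line 3 used MHB plus 150 mM NaCl. Peptide stock (640 µg/ml in 0.01% acetic acid) was twofold serially diluted to 10 µg/ml, and 11 µl was added per 100 µl of cells. Turbidity was read after 18 h at 37°C; MIC was the minimum concentration visibly inhibiting growth.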

Listeria monocytogenes [7] = assay: Antimicrobial activity against Listeria monocytogenes ATCC 19111 after 18 hrs by broth microdilution assay in presence of 150 mM NaCl; assay type: functional; conditions: ATCC 19111, 18 h; in short: as §4
Enterococcus faecium [8] = assay: Antimicrobial activity against vancomycin-resistant Enterococcus faecium CCARM 5029 after 18 hrs by broth microdilution assay; assay type: functional; conditions: CCARM 5029, 18 h; in short: as §3
Staphylococcus aureus [9] = assay: Antimicrobial activity against methicillin-resistant Staphylococcus aureus CCARM 3695 treated with supernatant containing 2 mg drug incubated for 10 mins with PBS centrifuged for 3 hrs by radial diffusion assay; assay type: functional, organism-based; in short: as §2
Listeria monocytogenes [10] = assay: Antibacterial activity against Listeria monocytogenes ATCC 19111 in assay tube containing mixture of erythrocyte/Listeria monocytogenes cells assessed as logarithmic reduction in CFU after 30 mins; assay type: functional
In short: (§5)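 Washed mid-log L. monocytogenes (final 1 x 10^5 CFU/ml) was mixed with human blood cells (final 5 x 10^8 cells/ml) and peptide (final 40 µg/ml) in PBS at 37°C. A peptide-free control was included. At 10, 20 and 30 min, aliquots were plated on TSA and colonies counted after overnight growth. Blood cells were counted by hemocytometer under light microscopy.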

[11] = Toxicity against human erythrocytes in assay tube containing mixture of erythrocytes/Listeria monocytogenes cells at 40 ug/ml after 30 mins; assay type: cell-based; conditions: erythrocyte, 0.5 h; in short: as §5

Molecule	MIC (Enterococcus faecium [1]) [µg/mL]	Activity (Staphylococcus aureus [2])	Activity (Staphylococcus aureus [3])	MIC (Staphylococcus aureus [4]) [µg/mL]	MIC (Staphylococcus aureus [5]) [µg/mL]	MIC (Listeria monocytogenes [6]) [µg/mL]	MIC (Listeria monocytogenes [7]) [µg/mL]	MIC (Enterococcus faecium [8]) [µg/mL]	Activity (Staphylococcus aureus [9])	Activity (Listeria monocytogenes [10])	Activity [11]
CC(C)C[C@H](NC(=O)CNC(=O)[C@H](Cc1cnc[nH]1)NC(=O)[C@H](Cc1cnc[nH]1)NC(=O)[C@H](CC(C)C)NC(=O)[C@H](CC(C)C)NC(=O)[C@H](C)NC(=O)[C@H](CC(N)=O)NC(=O)[C@H](CC(C)C)NC(=O)[C@H](Cc1c[nH]c2ccccc12)NC(=O)[C@@H](N)CCCCN)C(=O)N[C@@H](CC(N)=O)C(=O)N[C@@H](CSSC[C@H](NC(=O)[C@H](CC(N)=O)NC(=O)[C@H](CC(C)C)NC(=O)CNC(=O)[C@H](Cc1cnc[nH]1)NC(=O)[C@H](Cc1cnc[nH]1)NC(=O)[C@H](CC(C)C)NC(=O)[C@H](CC(C)C)NC(=O)[C@H](C)NC(=O)[C@H](CC(N)=O)NC(=O)[C@H](CC(C)C)NC(=O)[C@H](Cc1c[nH]c2ccccc12)NC(=O)[C@@H](N)CCCCN)C(=O)N[C@@H](C)C(=O)N[C@@H](CCCCN)C(=O)NCC(=O)N[C@H](C(=O)N[C@@H](CC(C)C)C(=O)N[C@@H](C)C(=O)O)C(C)C)C(=O)N[C@@H](C)C(=O)N[C@@H](CCCCN)C(=O)NCC(=O)N[C@H](C(=O)N[C@@H](CC(C)C)C(=O)N[C@@H](C)C(=O)O)C(C)C (I: H-KWLNALLHHGLNCAKGVLA-OH / II: H-KWLNALLHHGLNCAKGVLA-OH; disulfide I:13-II:13)	4	inactive	inactive	4 (≈ 0.972 µM)	8	4 (≈ 0.972 µM)	8	4 (≈ 0.972 µM)			
CC(C)C[C@H](NC(=O)CNC(=O)[C@H](Cc1cnc[nH]1)NC(=O)[C@H](Cc1cnc[nH]1)NC(=O)[C@H](CC(C)C)NC(=O)[C@H](CC(C)C)NC(=O)[C@H](C)N)C(=O)N[C@@H](CC(N)=O)C(=O)N[C@@H](CSSC[C@H](NC(=O)[C@H](CC(N)=O)NC(=O)[C@H](CC(C)C)NC(=O)CNC(=O)[C@H](Cc1cnc[nH]1)NC(=O)[C@H](Cc1cnc[nH]1)NC(=O)[C@H](CC(C)C)NC(=O)[C@H](CC(C)C)NC(=O)[C@H](C)NC(=O)[C@H](CC(N)=O)NC(=O)[C@H](CC(C)C)NC(=O)[C@@H](N)Cc1c[nH]c2ccccc12)C(=O)N[C@@H](C)C(=O)N[C@@H](CCCCN)C(=O)NCC(=O)N[C@H](C(=O)N[C@@H](CC(C)C)C(=O)N[C@@H](C)C(=O)O)C(C)C)C(=O)N[C@@H](C)C(=O)N[C@@H](CCCCN)C(=O)NCC(=O)N[C@H](C(=O)N[C@@H](CC(C)C)C(=O)N[C@@H](C)C(=O)O)C(C)C [HALOCIDIN] (I: H-WLNALLHHGLNCAKGVLA-OH / II: H-ALLHHGLNCAKGVLA-OH; disulfide I:12-II:9)	> 64	Active		16 (≈ 4.64 µM)	32	64 (≈ 18.6 µM)	> 64	64 (≈ 18.6 µM)	Active		
CC[C@H](C)[C@H](NC(=O)CN)C(=O)NCC(=O)N[C@@H](C)C(=O)N[C@H](C(=O)N[C@@H](CC(C)C)C(=O)N[C@@H](CCCCN)C(=O)N[C@H](C(=O)N[C@@H](CC(C)C)C(=O)N[C@H](C(=O)N[C@H](C(=O)NCC(=O)N[C@@H](CC(C)C)C(=O)N1CCC[C@H]1C(=O)N[C@@H](C)C(=O)N[C@@H](CC(C)C)C(=O)N[C@H](C(=O)N[C@@H](CO)C(=O)N[C@@H](Cc1c[nH]c2ccccc12)C(=O)N[C@H](C(=O)N[C@@H](CCCCN)C(=O)N[C@@H](CCCNC(=N)N)C(=O)N[C@@H](CCCCN)C(=O)N[C@@H](CCCNC(=N)N)C(=O)N[C@@H](CCC(N)=O)C(=O)N[C@@H](CCC(N)=O)C(N)=O)[C@@H](C)CC)[C@@H](C)CC)[C@@H](C)O)[C@@H](C)O)C(C)C)C(C)C [MELITTIN]										Active	Toxic
H-RRWVRRVRRVWRRVVRVVRRWVRR-OH										Active	Toxic
